# Results published in ChEMBL document CHEMBL1144562, “Synthesis of a new class of 2-anilino substituted nicotinyl arylsulfonylhydrazides as potential anticancer and antibacterial agents” (2007).
# How the values were obtained:
# [1] = tested on: KM12; experiment: Antitumor activity against KM12 cells; type: functional; conditions: Homo sapiens
# [2] = tested on: MCF7; experiment: Antitumor activity against MCF7 cells; type: functional; conditions: Homo sapiens
# [3] = Antitumor activity against HL60 (TB) cells; type: functional, HL-60(TB); conditions: Homo sapiens, HL-60
# In short: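 NCI 60-cell-line in vitro screen (leukaemia subpanel). Compound tested at five 10-fold dilutions from 10^-4 to 10^-8 M. Dose-response parameters: GI50 (concentration giving 50% net growth inhibition), TGI (total growth inhibition) and LC50 (50% net cell death), each reported as log10 of molar concentration.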
# [4] = tested on: A549; experiment: Antitumor activity against A549 cells; type: functional; conditions: Homo sapiens
# [5] = tested on: SW-620; experiment: Antitumor activity against SW620 cells; type: functional; conditions: Homo sapiens
# In short: (§1)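 Tested in the NCI 60-human-tumour-cell-line panel at five concentrations, in 10-fold dilutions from 10^-4 to 10^-8 M. Three parameters were taken from the dose-response data, each as log10 of the molar concentration: GI50 (50% net growth inhibition), TGI (total growth inhibition) and LC50 (50% net cell death).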
# [6] = tested on: SF-268; experiment: Antitumor activity against SF268 cells; type: functional; conditions: Homo sapiens
# [7] = tested on: UACC-257; experiment: Antitumor activity against UACC257 cells; type: functional; conditions: Homo sapiens; in short: as §1
# [8] = tested on: UACC-62; experiment: Antitumor activity against UACC62 cells; type: functional; conditions: Homo sapiens; in short: as §1
# [9] = tested on: COLO 205; experiment: Antitumor activity against COLO205 cells; type: functional; conditions: Homo sapiens
# [10] = tested on: M14; experiment: Antitumor activity against M14 cells; type: functional; conditions: Homo sapiens
# [11] = tested on: HOP-62; experiment: Antitumor activity against HOP62 cells; type: functional; conditions: Homo sapiens
# [12] = tested on: NCI-H226; experiment: Antitumor activity against NCI-H226 cells; type: functional; conditions: Homo sapiens
# [13] = tested on: Escherichia coli; experiment: Antibacterial activity against Escherichia coli MTCC 448 after 18 hrs; type: functional; conditions: MTCC 448, 18 h
# In short: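 Disc diffusion (Kirby–Bauer) on Mueller-Hinton agar inoculated with fresh bacteria at 1-5 × 10^4 cfu mL-1. Compounds were dissolved in DMF at a range of concentrations, and discs were placed in triplicate. Plates were incubated at 30 °C for 18 h. MIC was taken as the lowest concentration giving no visible bacterial growth on the plate.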
# [14] = tested on: PC-3; experiment: Antitumor activity against PC3 cells; type: functional; conditions: Homo sapiens
# [15] = tested on: OVCAR-8; experiment: Antitumor activity against OVCAR8 cells; type: functional; conditions: Homo sapiens
# [16] = tested on: T47D; experiment: Antitumor activity against T47D cells; type: functional; conditions: Homo sapiens; in short: as §1
# [17] = tested on: OVCAR-4; experiment: Antitumor activity against OVCAR4 cells; type: functional; conditions: Homo sapiens
# [18] = tested on: HCC 2998; experiment: Antitumor activity against HCC2998 cells; type: functional; conditions: Homo sapiens
# [19] = tested on: ACHN; experiment: Antitumor activity against ACHN cells; type: functional; conditions: Homo sapiens
# [20] = tested on: RXF 393; experiment: Antitumor activity against RXF393 cells; type: functional; conditions: Homo sapiens
# [21] = tested on: SR; experiment: Antitumor activity against SR cells; type: functional; conditions: Homo sapiens; in short: as §1
# [22] = tested on: SN12C; experiment: Antitumor activity against SN12C cells; type: functional; conditions: Homo sapiens; in short: as §1
# [23] = tested on: OVCAR-3; experiment: Antitumor activity against OVCAR-3 cells; type: functional; conditions: Homo sapiens
# [24] = Antitumor activity against LOX IMV1 cells; type: functional; conditions: Homo sapiens
# [25] = tested on: SNB-75; experiment: Antitumor activity against SNB75 cells; type: functional; conditions: Homo sapiens; in short: as §1
# [26] = tested on: CCRF-CEM; experiment: Antitumor activity against CCRF-CEM cells; type: functional; conditions: Homo sapiens
# [27] = tested on: SK-MEL-28; experiment: Antitumor activity against SK-MEL-28 cells; type: functional; conditions: Homo sapiens
# [28] = tested on: SK-MEL-5; experiment: Antitumor activity against SK-MEL-5 cells; type: functional; conditions: Homo sapiens; in short: as §1
# [29] = tested on: SF-539; experiment: Antitumor activity against SF539 cells; type: functional; conditions: Homo sapiens
# [30] = tested on: MDA-MB-435; experiment: Antitumor activity against MDA-MB-435 cells; type: functional; conditions: Homo sapiens
# [31] = tested on: SF-295; experiment: Antitumor activity against SF295 cells; type: functional; conditions: Homo sapiens
# [32] = tested on: 786-0; experiment: Antitumor activity against 786-0 cells; type: functional; conditions: Homo sapiens
# [33] = Antitumor activity against NCI-H322 cells; type: functional; conditions: Homo sapiens
# [34] = tested on: K562; experiment: Antitumor activity against K562 cells; type: functional; conditions: Homo sapiens
# [35] = tested on: NCI-H460; experiment: Antitumor activity against NCI-H460 cells; type: functional; conditions: Homo sapiens
# [36] = tested on: HT-29; experiment: Antitumor activity against HT29 cells; type: functional; conditions: Homo sapiens
# [37] = tested on: Hs-578T; experiment: Antitumor activity against HS578T cells; type: functional; conditions: Homo sapiens
# [38] = tested on: BT-549; experiment: Antitumor activity against BT549 cells; type: functional; conditions: Homo sapiens
# [39] = tested on: U-251; experiment: Antitumor activity against U251 cells; type: functional; conditions: Homo sapiens; in short: as §1
# [40] = tested on: EKVX; experiment: Antitumor activity against EKVX cells; type: functional; conditions: Homo sapiens
# [41] = read-out: Log LC50 (the source's name) (converted)
compound,measurement,setting,value
O=C(NNS(=O)(=O)c1ccc(F)cc1)c1cccnc1Nc1ccc(Cl)cc1Cl,GI50,[1],22.9 µM
same,CC50,[1]; [41],> 100 µM
same,TGI,[1]; read-out: Log TGI (converted),49 µM
same,GI50,[2],31.6 µM
same,LC50,[2],> 100 µM
same,TGI,[2]; read-out: Log TGI (converted),> 100 µM
same,GI50,[3],25.1 µM
same,LC50,[3],> 100 µM
same,TGI,[3]; read-out: Log TGI (converted),61.7 µM
same,GI50,[4],17.4 µM
same,LC50,[4],97.7 µM
same,TGI,[4]; read-out: Log TGI (converted),40.7 µM
same,GI50,[5],28.8 µM
same,CC50,[5]; [41],> 100 µM
same,TGI,[5]; read-out: Log TGI (converted),> 100 µM
same,GI50,[6],45.7 µM
same,LC50,[6],> 100 µM
same,TGI,[6]; read-out: Log TGI (converted),> 100 µM
same,GI50,[7],11.7 µM
same,LC50,[7],> 100 µM
same,TGI,[7]; read-out: Log TGI (converted),52.5 µM
same,GI50,[8],45.7 µM
same,LC50,[8],> 100 µM
same,TGI,[8]; read-out: Log TGI (converted),> 100 µM
same,GI50,[9],16.2 µM
same,LC50,[9],> 100 µM
same,TGI,[9]; read-out: Log TGI (converted),51.3 µM
same,GI50,[10],46.8 µM
same,LC50,[10],> 100 µM
same,TGI,[10]; read-out: Log TGI (converted),> 100 µM
same,GI50,[11],30.9 µM
same,CC50,[11]; [41],> 100 µM
same,TGI,[11]; read-out: Log TGI (converted),85.1 µM
same,GI50,[12],29.5 µM
same,CC50,[12]; [41],> 100 µM
same,TGI,[12]; read-out: Log TGI (converted),97.7 µM
same,MIC,[13],15 µg/mL
same,GI50,[14],14.8 µM
same,LC50,[14],69.2 µM
same,TGI,[14]; read-out: Log TGI (converted),32.4 µM
same,GI50,[15],26.9 µM
same,CC50,[15]; [41],> 100 µM
same,TGI,[15]; read-out: Log TGI (converted),> 100 µM
same,GI50,[16],18.6 µM
same,CC50,[16]; [41],> 100 µM
same,TGI,[16]; read-out: Log TGI (converted),> 97.7 µM
same,GI50,[17],38 µM
same,"LC50 (lethal concentration, 50%)",[17],> 100 µM
same,TGI,[17]; read-out: Log TGI (converted),> 100 µM
same,GI50,[18],30.2 µM
same,LC50,[18],> 100 µM
same,TGI,[18]; read-out: Log TGI (converted),> 100 µM
same,GI50,[19],45.7 µM
same,LC50,[19],> 100 µM
same,TGI,[19]; read-out: Log TGI (converted),> 100 µM
same,GI50,[20],11.5 µM
same,LC50,[20],66.1 µM
same,TGI,[20]; read-out: Log TGI (converted),27.5 µM
same,GI50,[21],22.9 µM
same,LC50,[21],> 100 µM
same,TGI,[21]; read-out: Log TGI (converted),67.6 µM
same,GI50,[22],17.8 µM
same,LC50,[22],57.5 µM
same,TGI,[22]; read-out: Log TGI (converted),31.6 µM
same,GI50,[23],29.5 µM
same,CC50,[23]; [41],> 100 µM
same,TGI,[23]; read-out: Log TGI (converted),95.5 µM
same,GI50,[24],32.4 µM
same,LC50,[24],> 100 µM
same,TGI,[24]; read-out: Log TGI (converted),> 100 µM
same,GI50,[25],25.7 µM
same,CC50,[25]; [41],> 100 µM
same,TGI,[25]; read-out: Log TGI (converted),> 100 µM
same,LC50,[26],> 100 µM
same,TGI,[26]; read-out: Log TGI (converted),> 100 µM
same,GI50,[26]; read-out: pGI50 (converted),20.9 µM
same,GI50,[27],89.1 µM
same,LC50,[27],> 100 µM
same,TGI,[27]; read-out: Log TGI (converted),> 100 µM
same,GI50,[28],25.1 µM
same,LC50,[28],> 100 µM
same,TGI,[28]; read-out: Log TGI (converted),85.1 µM
same,GI50,[29],26.3 µM
same,LC50,[29],> 100 µM
same,TGI,[29]; read-out: Log TGI (converted),74.1 µM
same,GI50,[30],85.1 µM
same,LC50,[30],> 100 µM
same,TGI,[30]; read-out: Log TGI (converted),> 100 µM
same,GI50,[31],37.2 µM
same,CC50,[31]; [41],> 100 µM
same,TGI,[31]; read-out: Log TGI (converted),> 100 µM
same,GI50,[32],22.9 µM
same,"LC50 (lethal concentration, 50%)",[32],> 100 µM
same,TGI,[32]; read-out: Log TGI (converted),53.7 µM
same,GI50,[33],30.9 µM
same,CC50,[33]; [41],> 100 µM
same,TGI,[33]; read-out: Log TGI (converted),> 100 µM
same,GI50,[34],20 µM
same,LC50,[34],> 100 µM
same,TGI,[34]; read-out: Log TGI (converted),83.2 µM
same,GI50,[35],31.6 µM
same,LC50,[35],> 100 µM
same,TGI,[35]; read-out: Log TGI (converted),> 100 µM
same,GI50,[36],21.9 µM
same,LC50,[36],> 100 µM
same,TGI,[36]; read-out: Log TGI (converted),57.5 µM
same,GI50,[37],28.2 µM
same,CC50,[37]; [41],> 100 µM
same,TGI,[37]; read-out: Log TGI (converted),> 100 µM
same,GI50,[38],36.3 µM
same,LC50,[38],> 100 µM
same,TGI,[38]; read-out: Log TGI (converted),100 µM
same,GI50,[39],28.8 µM
same,LC50,[39],> 100 µM
same,TGI,[39]; read-out: Log TGI (converted),> 100 µM
same,GI50,[40],29.5 µM
same,LC50,[40],> 100 µM
same,TGI,[40]; read-out: Log TGI (converted),> 100 µM
